# Compounds with a hit are over-represented: about 2.5% of the library has one in this group of screens.
# SENP8 block-1: SENP8 protease inhibitors, primary screen, biochemical, luminescence; inhibition, % at 10 µM; purified SENP8, Z-RLRGG-aminoluciferin cleavage; 330,000 tested, 1.2% active; in the data active = inhibition above about 50%
# Target sequence (Q96LD8 whole entry, looked up): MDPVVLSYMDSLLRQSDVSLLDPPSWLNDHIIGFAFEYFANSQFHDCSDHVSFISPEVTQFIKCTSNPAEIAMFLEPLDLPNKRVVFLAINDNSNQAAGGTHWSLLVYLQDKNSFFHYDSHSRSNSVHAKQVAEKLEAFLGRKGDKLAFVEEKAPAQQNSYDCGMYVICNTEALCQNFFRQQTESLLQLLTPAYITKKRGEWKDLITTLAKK
# SENP7 inh: SENP7 protease inhibitors, primary screen, biochemical, luminescence, uHTS. Sentrin-specific protease 7 (Homo sapiens), Q9BQF6. recombinant SENP7, Z-RLRGG-aminoluciferin luminescence, 40 min. inhibition, % at 5 µM. 330,000 tested, 1.5% active;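 active = inhibition above about 50% at the single test dose, limit read from the data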;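 note: plate controls were DMSO with enzyme for no effect and no enzyme buffer wells for full effect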
# SENP6 block: SENP6 protease inhibitors, primary screen, biochemical, luminescence, uHTS. Sentrin-specific protease 6 (Homo sapiens), Q9GZR1. Recombinant SENP6 catalytic domain, aminoluciferin luminescence. inhibition, % at 10 µM. 330,000 tested, 1.8% active. AID 2599, 2010;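 active = inhibition above about 50% at the single tested dose, limit read from the data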;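 note: plate controls were DMSO wells with enzyme for no effect and DMSO wells lacking enzyme for full effect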
# SENP1 FRET inh: human SENP1 catalytic domain inhibitors, primary screen, biochemical, FRET, uHTS; Sentrin-specific protease 1 (Homo sapiens), Q9P0U3; recombinant SENP1 catalytic domain, CyPet-SUMO1-YPet FRET cleavage; inhibition, % at 10 µM; 360,000 tested, 0.21% active;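 active = inhibition at least 30% at 10 µM, raw YFP signal under a set limit, fluorescence ratio 0.5 to 1.5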;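 note: 0% = enzyme with DMSO and 100% = no enzyme wells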
# Target sequence (Q9P0U3 419-644 limits assumed): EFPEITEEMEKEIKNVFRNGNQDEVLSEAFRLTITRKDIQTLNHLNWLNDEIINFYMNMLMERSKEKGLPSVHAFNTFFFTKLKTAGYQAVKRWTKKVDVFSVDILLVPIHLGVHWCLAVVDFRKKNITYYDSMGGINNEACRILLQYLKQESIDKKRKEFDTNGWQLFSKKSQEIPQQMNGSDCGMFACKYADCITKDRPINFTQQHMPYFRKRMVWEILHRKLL
#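 Assay system: hSENP1 catalytic domain, recombinant. Amount: SENP1 enzyme, 20 pM final. Schedule: 50 min reaction, RT, dark. Technique: FRET, CFP and YFP emission. Control set: no-enzyme wells low, DMSO-plus-enzyme wells high control.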
# SENP8 block-2: human SENP8 protease inhibitors, primary screen, biochemical, fluorescence, Nedd8 protein substrate, uHTS; 360,000 tested, 0.64% active; recombinant SENP8; inhibition, % at 20 µM; AID 602440, 2012; Sentrin-specific protease 8 (Homo sapiens), Q96LD8; in the data active = inhibition mostly above about 40%, no sharp cut-off; inactive = mostly below about 27%
# SENP8 conf: SENP8 protease inhibitors, retest, confirmation, biochemical, luminescence, single concentration | shares compounds with SENP7 inh | Recombinant SENP8, Z-RLRGG-aminoluciferin luminescence, 60 min | inhibition, % at 12.5 µM | 6,200 tested, 40% active;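 active = mean inhibition across replicates above about 50%, limit read from the data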
# SENP6 conf: SENP6 protease inhibitors, confirmation, biochemical, luminescence, single concentration | inhibition, % at 12.5 µM | shares compounds with SENP7 inh | 6,200 tested, 58% active | recombinant SENP6, Z-RLRGG-aminoluciferin luminescence
# SENP7 conf: SENP7 protease inhibitors, retest, confirmation, biochemical, luminescence, single concentration | shares compounds with SENP7 inh | recombinant SENP7, Z-RLRGG-aminoluciferin luminescence, 40 min | inhibition, % at 12.5 µM | 6,200 tested, 69% active | AID 488917, 2010
# Casp3 SENP sel: caspase-3 protease inhibitors, confirmation, selectivity assay for SENP inhibitor project, biochemical, single concentration; shares compounds with SENP7 inh; purified caspase-3, Z-DEVD-aminoluciferin luminescence, 60 min; inhibition, % at 12.5 µM; 6,200 tested, 60% active;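 active = mean inhibition above about 50%, limit read from the data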;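 note: plate controls were enzyme with DMSO for no effect and wells without caspase-3 for full effect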
# Target sequence (P42574 28-227 limits assumed): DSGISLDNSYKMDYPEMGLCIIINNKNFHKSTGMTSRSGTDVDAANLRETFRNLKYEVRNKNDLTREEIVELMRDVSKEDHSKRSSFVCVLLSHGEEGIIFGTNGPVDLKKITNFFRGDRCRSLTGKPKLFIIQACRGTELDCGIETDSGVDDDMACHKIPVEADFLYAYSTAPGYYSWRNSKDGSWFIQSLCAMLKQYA
# Luc interf: interferes with luciferase luminescence in SENP counter-screen. shares compounds with SENP7 inh. Pre-incubated SENP8/Z-RLRGG-aminoluciferin, luciferase luminescence interference. inhibition, % at 12.5 µM. 6,200 tested, 39% active. AID 488919;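 active = mean inhibition above about 50% when retested at one dose, limit read from the data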;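 note: plate controls were DMSO wells with completed reaction for no effect and substrate without enzyme for full effect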
# * = called active by the depositor; . = no result given.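 Rule for the calls, unless noted: active = mean inhibition above about 50% in the one-dose retest (limit read from the data); inactive = the rest.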
SMILES,SENP8 block-1,SENP7 inh,SENP6 block,SENP1 FRET inh,SENP8 block-2,SENP8 conf,SENP6 conf,SENP7 conf,Casp3 SENP sel,Luc interf
CCOc1ccc(Nc2nc(N)nc(CCl)n2)cc1,8.3,44.3,25.1,2.2,15.5,.,.,.,.,.
CCSc1nsc(NC(=O)Nc2ccc(F)cc2F)n1,22.4,12.1,51.7*,0.2,2.7,24.7,22.8,65.2*,33.6,14.7
Cc1c(C(=O)Nc2cccc([N+](=O)[O-])c2)csc1-c1ccccc1,2.3,97.3*,72.1*,1.4,25.4,31.6,27.0,45.3,76.2*,51.9*
Cc1ccc(C(=O)Nc2ccc3c(c2)OCCO3)o1,30.5,7.0,53.7*,2.4,8.1,51.9*,44.5,79.8*,81.9*,61.8*
CCN(CC)S(=O)(=O)c1ccc(NC(=O)c2ccccn2)cc1,38.9,59.4*,63.8*,1.4,11.8,48.7,48.1,80.8*,67.7*,57.0*
Cc1ccc2c(c1)N(CC(=O)Nc1ncccc1C)C(=O)C(C(C)C)O2 (centres undefined),-10.9,10.8,-1.7,1.3,3.1,.,.,.,.,.
COc1ccc([C@H]2C[C@H](O)[C@@H](n3cc(-c4ccc(F)cc4)nn3)CN2Cc2cccs2)cc1,.,.,.,0.4,-1.2,.,.,.,.,.
CC1=NN(c2nc(-c3ccc(C)cc3)cs2)C(=O)C1N=Nc1cccc(C)c1 (centres undefined),8.1,-2.1,68.6*,4.0,35.3,-1.7,16.2,-8.6,16.0,51.6*
C/C(=N/NC(=O)c1cc2ccccc2cc1O)C1C(=O)c2ccccc2C1=O,95.9*,63.1*,94.4*,23.5,26.7,94.7*,98.9*,97.2*,80.9*,46.5
Cc1noc(C)c1COc1ccc(C(=O)Nc2nnc(CC(C)C)s2)cc1,2.5,5.7,2.0,-0.4,3.6,.,.,.,.,.
Cc1cc(OCC(=O)NNC(=O)CCc2ccccc2)ccc1Br,-0.4,4.8,6.3,0.5,5.5,.,.,.,.,.
COc1ccc(-c2noc(-c3ccc4c(c3)OCO4)n2)cc1,6.3,73.3*,-49.6,-2.6,-24.4,37.6,33.3,47.0,60.7*,22.1
O=C1NC[C@@H](CCCCN2C[C@H](Cc3ccccc3)N(CCc3ccccc3)C(=O)C2=O)N(CCc2ccccc2)C1=O,.,.,.,2.7,15.1,.,.,.,.,.
CCOC(=O)c1nn(-c2ccccc2)cc1O,9.8,2.0,-6.7,1.2,-37.9,.,.,.,.,.
CC1=NN(c2nc3ccccc3[nH]2)C(=O)/C1=C/N(C)C,92.3*,95.9*,88.2*,0.8,14.9,87.7*,84.1*,98.5*,96.8*,91.3*
O=C(N[C@H]1C/C=C\C[C@@H](CC(=O)N(CCO)Cc2ccccc2)C(=O)NC[C@H](c2ccccc2)OC1=O)OCC1c2ccccc2-c2ccccc21,11.9,-3.2,-6.7,-2.6,1.4,.,.,.,.,.
CN(C)c1ccc(/C=N/Nc2nc3ccccc3o2)cc1,77.5*,96.7*,77.5*,-0.3,-290.8,22.5,79.3*,97.3*,43.6,11.2
Cc1ccc(-c2csc(NC(=O)c3cccc(S(=O)(=O)N4CCN(C)CC4)c3)n2)cc1,-1.9,4.2,-10.6,2.5,-42.6,.,.,.,.,.
Cc1nc(SCC(=O)N2c3ccccc3Sc3ccccc32)n[nH]1,1.2,-1.8,-8.9,2.2,12.9,.,.,.,.,.
Nc1nccc(/C=C/c2c(F)cccc2Cl)n1,1.1,2.2,-23.4,-107.0,-241.4,.,.,.,.,.
COc1cc(OC)c2c(c1)O/C(=C\c1ccccc1)C2=O,56.6*,53.5*,68.1*,-12.4,-397.0,72.0*,67.7*,83.3*,47.2,72.4*
Cc1ccsc1C(=O)N1CCC1(C)C(=O)NCc1cccnc1 (centres undefined),.,.,.,4.6,21.0,.,.,.,.,.
O=C1C(=O)c2ccccc2C(O)=C1CCCCl,26.3,8.3,55.0*,2.7,20.7,52.9*,66.3*,13.3,8.0,1.1
CCCn1c(N)c(C(=O)COC(=O)CNC(=O)c2ccccc2OCC)c(=O)[nH]c1=O,-0.7,0.6,-3.2,-4.9,0.2,.,.,.,.,.
O=C(NCc1cccc(F)c1)C1CCC(=O)N(C2CC2)C1 (centres undefined),6.5,-1.1,-7.5,-0.7,10.1,.,.,.,.,.
SMILES,SENP8 block-1,SENP7 inh,SENP6 block,SENP1 FRET inh,SENP8 block-2,SENP8 conf,SENP6 conf,SENP7 conf,Casp3 SENP sel,Luc interf
Cc1cc(O)c(/C=N/OCc2ccc(Cl)cc2Cl)c(=O)o1,3.9,2.6,-2.0,3.1,2.0,.,.,.,.,.
CC1=NN(c2ccc([N+](=O)[O-])cc2)C(=O)/C1=C\N(C)C,93.1*,95.3*,96.9*,2.5,42.6*,95.6*,95.0*,101.8*,98.3*,95.5*
Cc1cc(NC(=O)c2ccco2)ccc1NC(=O)c1ccco1,7.0,23.2,25.7,2.2,0.5,.,.,.,.,.
O=C(Nc1ccccn1)c1onc2c1CCCC2,84.0*,94.3*,86.7*,0.5,10.0,9.3,90.4*,99.8*,94.9*,83.4*
COC(=O)c1c[nH]n2c(=O)c(Cl)c(C)nc12,34.5,53.6*,64.0*,-2.2,-12.8,65.5*,57.1*,85.5*,88.0*,66.1*
CC(O)CNc1nc(Cl)c(C#N)s1 (centres undefined),-2.0,4.2,10.1,-2.1,15.2,.,.,.,.,.
Cc1ccccc1OC1C(=O)N(Cc2ccc3c(c2)OCO3)C1c1sccc1C (centres undefined),2.8,3.4,-11.6,1.4,23.1,.,.,.,.,.
Oc1cc(Nc2ccccc2)cc2cccnc12,-3.2,-3.8,22.9,2.5,-21.7,.,.,.,.,.
C=CCNC(=O)c1ccc(NC(=O)C2=CSCCO2)cc1,68.9*,76.9*,72.6*,2.4,4.0,74.3*,72.5*,92.7*,90.5*,72.8*
CC/C=C/C(=O)N1CC2(CC(c3cccc(NC(=O)COc4ccc(Cl)cc4)c3)=NO2)C[C@H]1C(N)=O (some centres undefined),-8.6,4.6,-23.4,-3.4,-5.3,.,.,.,.,.
O=C(CCl)Nc1cccc(-c2cnc3ccccc3n2)c1,-15.0,3.0,-5.2,1.2,-48.4,.,.,.,.,.
O=C(Nc1cccc(F)c1)c1ccc2c(c1)OCCO2,87.1*,93.2*,89.0*,2.4,2.5,-3.7,87.5*,99.2*,89.7*,88.9*

# Compound activity from PubChem.
